In brackets after ≈: the same amount, converted by molar mass. Activity calls are given as the source filed them. The calls are words filed in the database; no cut-off is given here.
Experiments:
Bacillus spizizenii [1] = experiment: Antibacterial activity against Bacillus subtilis ATCC 6633 assessed as growth inhibition at 1 mg/mL after 24 hrs by agar-cup diffusion method; assay type: functional; settings: ATCC 6633, 24 h, read-out: DIZ
Outline: (§1)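 Agar-cup diffusion: 1 mL of 6 h broth culture seeded per 100 mL molten sterile agar at 45 °C and poured into plates. 8 mm cups cut, each filled with 0.1 mL of 1 mg/mL test solution. Incubated 37 °C for 24 h, 48 h for C. albicans. DMSO control per organism. Inhibition zone diameter in mm, mean of three measurements.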

Aspergillus niger = experiment: Antifungal activity against Aspergillus niger assessed as growth inhibition at 1 mg/mL after 24 hrs by agar-cup diffusion method; assay type: functional, organism-based; outline: as §1
Bacillus spizizenii [2] = experiment: Antibacterial activity against Bacillus subtilis ATCC 6633 assessed as growth inhibition after 48 hrs by two-fold serial dilution assay; assay type: functional; settings: ATCC 6633, 48 h
Outline: (§2)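 Twofold serial broth dilution run on compounds giving inhibition zones of 13 mm or more. Organisms pre-grown in suitable broth at 37 °C, 24 h for bacteria and 48 h for fungi. Dilution series 200, 100, 50, 25, 12.5, 6.25. Each 5 mL tube inoculated with 0.1 mL and incubated 37 °C for 48 h. Tubes scored for presence or absence of growth.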

Staphylococcus aureus [3] = experiment: Antibacterial activity against Staphylococcus aureus ATCC 6538 assessed as growth inhibition after 48 hrs by two-fold serial dilution assay; assay type: functional; settings: ATCC 6538, 48 h; outline: as §2
Escherichia coli [4] = experiment: Antibacterial activity against Escherichia coli ATCC 25922 assessed as growth inhibition at 1 mg/mL after 24 hrs by agar-cup diffusion method; assay type: functional; settings: ATCC 25922, 24 h, read-out: DIZ; outline: as §1
Pseudomonas aeruginosa [5] = experiment: Antibacterial activity against Pseudomonas aeruginosa ATCC 27853 assessed as growth inhibition at 1 mg/mL after 24 hrs by agar-cup diffusion method; assay type: functional; settings: ATCC 27853, 24 h, read-out: DIZ; outline: as §1
Escherichia coli [6] = experiment: Bactericidal activity against Escherichia coli ATCC 25922 after 18 hrs; assay type: functional; settings: ATCC 25922, 18 h
Outline: (§3)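 Continuation of the broth-dilution MIC test. A loopful from each tube without visible growth spread on a quarter of a Mueller-Hinton agar plate and incubated 18 h. Lowest concentration giving no growth on subculture taken as the MBC.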

Staphylococcus aureus [7] = experiment: Bactericidal activity against Staphylococcus aureus ATCC 6538 after 18 hrs; assay type: functional; settings: ATCC 6538, 18 h; outline: as §3
Pseudomonas aeruginosa [8] = experiment: Antibacterial activity against Pseudomonas aeruginosa ATCC 27853 assessed as growth inhibition after 48 hrs by two-fold serial dilution assay; assay type: functional; settings: ATCC 27853, 48 h; outline: as §2
Candida albicans [9] = experiment: Fungicidal activity against Candida albicans ATCC 10231 after 18 hrs; assay type: functional; settings: ATCC 10231, 18 h; outline: as §3
Bacillus spizizenii [10] = experiment: Bactericidal activity against Bacillus subtilis ATCC 6633 after 18 hrs; assay type: functional; settings: ATCC 6633, 18 h; outline: as §3
Escherichia coli [11] = experiment: Antibacterial activity against Escherichia coli ATCC 25922 assessed as growth inhibition after 48 hrs by two-fold serial dilution assay; assay type: functional; settings: ATCC 25922, 48 h; outline: as §2
Staphylococcus aureus [12] = experiment: Antibacterial activity against Staphylococcus aureus ATCC 6538 assessed as growth inhibition at 1 mg/mL after 24 hrs by agar-cup diffusion method; assay type: functional; settings: ATCC 6538, 24 h, read-out: DIZ; outline: as §1
Candida albicans [13] = experiment: Antifungal activity against Candida albicans ATCC 10231 assessed as growth inhibition after 48 hrs by two-fold serial dilution assay; assay type: functional; settings: ATCC 10231, 48 h; outline: as §2
Candida albicans [14] = experiment: Antifungal activity against Candida albicans ATCC 10231 assessed as growth inhibition at 1 mg/mL after 48 hrs by agar-cup diffusion method; assay type: functional; settings: ATCC 10231, 48 h, read-out: DIZ; outline: as §1
Pseudomonas aeruginosa [15] = experiment: Bactericidal activity against Pseudomonas aeruginosa ATCC 27853 after 18 hrs; assay type: functional; settings: ATCC 27853, 18 h; outline: as §3

- MIC (Bacillus spizizenii [2]): 50 µg/mL (≈ 156 µM)
- MIC (Staphylococcus aureus [3]): 25 µg/mL (≈ 77.8 µM)
- MIC (Pseudomonas aeruginosa [8]): 50 µg/mL (≈ 156 µM)
- MIC (Escherichia coli [11]): 100 µg/mL (≈ 311 µM)
- MIC (Candida albicans [13]): 100 µg/mL (≈ 311 µM)
Compound: Cc1ccc(NC(=S)Nc2nc(C)c(C(=O)NN)s2)cc1
- zone of inhibition at 1000 µg/mL (Bacillus spizizenii [1]): > 13 mm
- growth inhibition (GI) (Aspergillus niger): inactive
- zone of inhibition at 1000 µg/mL (Escherichia coli [4]): > 13 mm
- zone of inhibition at 1000 µg/mL (Pseudomonas aeruginosa [5]): > 13 mm
- MBC (Escherichia coli [6]): 100 µg/mL (≈ 311 µM)
- MBC (Staphylococcus aureus [7]): 25 µg/mL (≈ 77.8 µM)
- MFC (Candida albicans [9]): 100 µg/mL (≈ 311 µM)
- MBC (Bacillus spizizenii [10]): 50 µg/mL (≈ 156 µM)
- zone of inhibition at 1000 µg/mL (Staphylococcus aureus [12]): > 13 mm
- zone of inhibition at 1000 µg/mL (Candida albicans [14]): > 13 mm
- MBC (Pseudomonas aeruginosa [15]): 100 µg/mL (≈ 311 µM)

Reference: ChEMBL document CHEMBL3124924, “Bifunctional ethyl 2-amino-4-methylthiazole-5-carboxylate derivatives: synthesis and in vitro biological evaluation as antimicrobial and anticancer agents” (2014)
